Among the data in ChEMBL document CHEMBL1137805, “In vitro cytotoxicity of the protoberberine-type alkaloids” (2001) are GI50 values, retold here.

Holding throughout (assay type): functional
Experiment [1] in a line: Cytotoxicity against human breast cancer cells. To be noted: Cancer cell lines. In a few lines: (§1)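 Subpanel values are mean GI50 over the panel's strains of each tumour type: breast 5, colon 6, lung 6 or 7, ovarian 5, stomach 6. […] Cells were grown in RPMI 1640 with 5% FBS at 37 °C under 5% CO2.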
Experiment [2] is described as follows: Cytotoxicity against human CNS cancer cells. To be noted: Cancer cell lines.
A short description of experiment [3]: Cytotoxicity against human colon cancer cells. To be noted: Cancer cell lines. In a few lines:
as §1

Experiment [4] can be described thus: Cytotoxicity against human lung cancer cells. To be noted: Cancer cell lines. In a few lines:
as §1

Experiment [5] is described as follows: Cytotoxicity against human ovarian cancer cells. To be noted: Cancer cell lines. In a few lines: as §1
A short description of experiment [6]: Cytotoxicity against human stomach cancer cells. To be noted: Cancer cell lines. In a few lines:
as §1

Experiment [7] has as its system MKN-28. The experiment in a line: Cytotoxicity against human MKN28 cells. In a few lines: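 Each line was grown in RPMI 1640 with 5% FBS and penicillin ([…]) at 37 °C under 5% CO2. Cells were plated, attached overnight, and exposed to drug for 48 h. Sulforhodamine B staining was read at 525 nm, with control, test and time-zero absorbances. % growth = 100×(T−T0)/(C−T0), or […] T<T0. GI50 is the concentration giving 50% growth.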

What is called GI50 is the concentration giving 50% growth inhibition. Higher therefore signals lower sensitivity of the cells. As for `CCCCc1c2[n+](cc3c(OC)c(OC)ccc13)CCc1cc3c(cc1-2)OCO3`, the GI50 is 6310 nM in experiment [1]; 3710 nM in experiment [2]; 2510 nM in experiment [3]; 1780 nM in experiment [4]; 5250 nM in experiment [5]; 3900 nM in experiment [6]. The compound further came in with a GI50 in experiment [7] below 2690 nM.
In the case of `CCCCCCc1c2[n+](cc3c(OC)c(OC)ccc13)CCc1cc3c(cc1-2)OCO3`, the GI50 in experiment [1] stood at 760 nM; in experiment [2], 1200 nM; in experiment [3], 720 nM; in experiment [4], 490 nM; in experiment [5], 1170 nM; in experiment [6], 760 nM. In addition, the GI50 in experiment [7] came out at 830 nM.
In the case of `COc1cc(Br)c2cc3[n+](c(-c4ccccc4)c2c1OC)CCc1cc2c(cc1-3)OCO2`, the GI50 was determined as 1000 nM in experiment [1]; 2000 nM in experiment [2]; 1550 nM in experiment [3]; 2190 nM in experiment [4]; 2450 nM in experiment [5]; 1910 nM in experiment [6]. Further, the GI50 in experiment [7] was below 2690 nM.
For the compound `CCCCc1c2c(OC)c(OC)cc(Br)c2cc2[n+]1CCc1cc3c(cc1-2)OCO3`, the GI50 in experiment [1] was determined as 520 nM; in experiment [2], 1910 nM; in experiment [3] it was 1110 nM; in experiment [4] it was 1540 nM; in experiment [5] it was 1380 nM; in experiment [6], 1290 nM. The compound also returned a 50% growth inhibitory concentration (GI50) in experiment [7] below 2690 nM.
With `CCCCCCc1c2c(OC)c(OC)cc(Br)c2cc2[n+]1CCc1cc3c(cc1-2)OCO3`, the GI50 was found to be 310 nM in experiment [1]; 410 nM in experiment [2]; 440 nM in experiment [3]; 410 nM in experiment [4]; 480 nM in experiment [5]; 340 nM in experiment [6]. This compound also registered a GI50 in experiment [7] of 410 nM.
As to `CCCCCCc1c2[n+](cc3c(OC)c(OC)ccc13)CCc1cc(OC)c(OC)cc1-2` [13-HEXYLPALMATINE], the GI50 in experiment [1] is 1050 nM; in experiment [2] it was 2950 nM; in experiment [3] it was 1820 nM; in experiment [4] it was 2140 nM; in experiment [5], 2880 nM; in experiment [6], 3470 nM. The GI50 in experiment [7] is below 2690 nM.
On to `COc1cccc2c1C(=O)c1c(O)c3c(c(O)c1C2=O)C[C@@](O)(C(=O)CO)C[C@@H]3O[C@H]1C[C@H](N)[C@H](O)[C@H](C)O1` [DOXORUBICIN], for which the GI50 in experiment [1] was found to be 1820 nM; in experiment [3], 2550 nM; in experiment [4], 400 nM; in experiment [5], 4350 nM; in experiment [6], 5820 nM.
Taken in the same sequence, the figures for `CO[C@@]12[C@H](COC(N)=O)C3=C(C(=O)C(C)=C(N)C3=O)N1C[C@@H]1N[C@@H]12` [MITOMYCIN] were 34 nM, 180 nM, 23 nM, 120 nM and 100 nM.
